Structures are written as SMILES. Values after ≈ are worked out from the molar mass of the structure shown. A value given as a limit tells only on which side of the number the result lay.

These results are taken from ChEMBL document CHEMBL3271939, “Studies of antitumor agents. 1. Resolution of racemic 1-(tetrahydro-2-furanyl)-k-fluorouracil into the R and S isomers and examination of the biological activities of the isomers” (J Med Chem, 1977).

The first data set deals with Klebsiella pneumoniae. As to the kind of experiment: Antibacterial activity against Klebsiella pneumoniae ATCC 10031 assessed as growth inhibition after 24 hrs by plate dilution method. The class given is functional. The settings on record: ATCC 10031, 24 h. Summed up:
(§1)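 MIC determined by standard plate dilution in defined medium […], plates incubated 37 °C for 24 h.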
The term MIC denotes the lowest concentration found to suppress growth. Regarding `O=c1[nH]c(=O)n([C@H]2CCCO2)cc1F`, the MIC was over 1000 µM.

Turning to `O=c1[nH]c(=O)n([C@@H]2CCCO2)cc1F`, the MIC was over 1000 µM.

As to `O=c1[nH]c(=O)n(C2CCCO2)cc1F` (racemic) [TEGAFUR], the minimum inhibitory concentration (MIC) is over 1000 µM.

For `O=c1[nH]cc(F)c(=O)[nH]1` [FLUOROURACIL], the minimal inhibitory concentration (MIC) was determined as 601 µM (≈ 78.2 µg/mL).

System in a further data set: not listed separately
The data set can be described thus: Drug metabolism in mouse liver microsomes assessed as fluorouracil release by measuring antibacterial activity against Staphylococcus aureus 209P at 200 ug after 4 hrs by thin layer cup method in presence of NADPH.
Settings: not given
The class given is ADME. The essentials:
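Mouse liver microsomes in 10 mM phosphate buffer pH 7.4, 1.15% KCl (25% homogenate equivalent); 0.8 mL suspension, 0.1 mL of 50 mM NADPH stock, 200 µg isomer, made to 1 mL; 37 °C, 4 h. After CHCl3 extraction of unchanged substrate, FU in neutralized aqueous phase bioassayed against S. aureus 209P by thin-layer-cup method.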
(In general: Liver microsomes are a subcellular fraction often used to study metabolism.)
Turning to `O=c1[nH]c(=O)n([C@H]2CCCO2)cc1F`, the Drug metabolism worked out at 10.32 µg/mL.

With `O=c1[nH]c(=O)n([C@@H]2CCCO2)cc1F`, the Drug metabolism came to 13.16 µg/mL.

System in another data set: not listed separately
As to the kind of experiment: Antitumor activity against rat AH-130 cells allografted in Donryu rat assessed as inhibition of tumor growth at 90 mg/kg, ip administered daily for 7 days starting 24 hrs after tumor inoculation measured on 10th day post-tumor inoculation. The settings on record: route intraperitoneal, read-out: TGI. The class given is functional. Summed up: (§2)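 Male Donryu rats (120 ± 5 g) inoculated s.c. in inguinal region with 5×10^6 AH-130 carcinoma or Yoshida sarcoma cells per rat; drug 90 mg/kg i.p. daily for 7 days starting 24 h later; six animals per group. Body weight and tumor weight measured on day 10 after inoculation; tumor weight compared with untreated control group to give % inhibition.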
`O=c1[nH]c(=O)n([C@H]2CCCO2)cc1F`: the inhibition in vivo at 90 mg/kg stood at 61.5%.

As to `O=c1[nH]c(=O)n([C@@H]2CCCO2)cc1F`, the inhibition in vivo at 90 mg/kg was determined as 71.9%.

Regarding `O=c1[nH]c(=O)n(C2CCCO2)cc1F` (racemic) [TEGAFUR], the inhibition in vivo at 90 mg/kg worked out at 51.4%.

In the next data set the test system is Bacillus subtilis. As to the kind of experiment: Antibacterial activity against Bacillus subtilis ATCC 6633 assessed as growth inhibition after 24 hrs by plate dilution method. The note with it: ATCC 6633, 24 h. The class given is functional. Summed up:
as §1
In the case of `O=c1[nH]c(=O)n([C@H]2CCCO2)cc1F`, the MIC worked out at 780 µM (≈ 156 µg/mL).

Take `O=c1[nH]c(=O)n([C@@H]2CCCO2)cc1F`: the MIC was over 1000 µM.

Turning to `O=c1[nH]c(=O)n(C2CCCO2)cc1F` (racemic) [TEGAFUR], the MIC is 780 µM (≈ 156 µg/mL).

Regarding `O=c1[nH]cc(F)c(=O)[nH]1` [FLUOROURACIL], the MIC was 4.62 µM (≈ 0.601 µg/mL).

Another data set deals with Rattus norvegicus. As to the kind of experiment: Toxicity in Donryu rat allografted with rat AH-130 cells assessed as body weight at 90 mg/kg, ip administered daily for 7 days starting 24 hrs after tumor inoculation measured on 10th day post-tumor inoculation (reference value: 64.1 gms). Details: dose 90 mg/kg, route intraperitoneal. The class given is organism-based. The note with it: in vivo. The essentials: as §2
`O=c1[nH]c(=O)n([C@H]2CCCO2)cc1F`: the Activity was determined as 40.2 g.

With `O=c1[nH]c(=O)n([C@@H]2CCCO2)cc1F`, the Activity turned out to be 33 g.

For `O=c1[nH]c(=O)n(C2CCCO2)cc1F` (racemic) [TEGAFUR], the Activity worked out at 33 g.

System in the next data set: not listed separately
The data set can be described thus: Drug metabolism in mouse liver microsomes assessed as fluorouracil release by measuring antibacterial activity against Staphylococcus aureus 209P at 200 ug after 4 hrs by thin layer cup method. The class given is ADME.
Settings: not given
Summed up:
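Mouse liver microsome fraction suspended in 10 mM phosphate buffer pH 7.4 with 1.15% KCl (equivalent to 25% homogenate); 0.8 mL suspension plus 200 µg isomer in 1 mL, no NADPH, 37 °C for 4 h. Unchanged substrate removed by CHCl3 extraction; released FU in neutralized aqueous layer quantified by antibacterial activity against S. aureus 209P, thin-layer-cup method.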
For the compound `O=c1[nH]c(=O)n([C@H]2CCCO2)cc1F`, the Drug metabolism came to 0.51 µg/mL.

As for `O=c1[nH]c(=O)n([C@@H]2CCCO2)cc1F`, the Drug metabolism turned out to be 0.72 µg/mL.

Another data set deals with Escherichia coli. As to the kind of experiment: Antibacterial activity against Escherichia coli NIHJ assessed as growth inhibition after 24 hrs by plate dilution method. The class given is functional.
Settings: not given
Summed up:
as §1
Consider `O=c1[nH]c(=O)n([C@H]2CCCO2)cc1F`, for which the MIC is over 1000 µM.

Consider `O=c1[nH]c(=O)n([C@@H]2CCCO2)cc1F`, for which the MIC was over 1000 µM.

Consider `O=c1[nH]c(=O)n(C2CCCO2)cc1F` (racemic) [TEGAFUR], for which the minimal inhibitory concentration (MIC) is over 1000 µM.

Take `O=c1[nH]cc(F)c(=O)[nH]1` [FLUOROURACIL]: the MIC was 18.6 µM (≈ 2.42 µg/mL).

A further data set deals with YOSHIDA. The data set can be described thus: Antitumor activity against rat Yoshida cells allografted in Donryu rat assessed as tumor weight at 90 mg/kg, ip administered daily for 7 days starting 24 hrs after tumor inoculation measured on 10th day post-tumor inoculation (reference value: 3.65 +/- 0.60 gms). The class given is functional. The note with it: route intraperitoneal. The essentials: as §2
Turning to `O=c1[nH]c(=O)n([C@H]2CCCO2)cc1F`, the Activity came out at 2.42 g.

For `O=c1[nH]c(=O)n([C@@H]2CCCO2)cc1F`, the Activity is reported as 2.17 g.

In the case of `O=c1[nH]c(=O)n(C2CCCO2)cc1F` (racemic) [TEGAFUR], the Activity is 2.23 g.

System in a further data set: not listed separately
The data set can be described thus: Antitumor activity against rat AH-130 cells allografted in Donryu rat assessed as tumor weight at 90 mg/kg, ip administered daily for 7 days starting 24 hrs after tumor inoculation measured on 10th day post-tumor inoculation (reference value: 4.73 +/- 1.19 gms). The settings on record: route intraperitoneal. The class given is functional. The essentials: as §2
For the compound `O=c1[nH]c(=O)n([C@H]2CCCO2)cc1F`, the Activity turned out to be 1.82 g.

Regarding `O=c1[nH]c(=O)n([C@@H]2CCCO2)cc1F`, the Activity amounted to 1.33 g.

`O=c1[nH]c(=O)n(C2CCCO2)cc1F` (racemic) [TEGAFUR]: the Activity was 2.3 g.

The subject of the next data set is Brevundimonas diminuta. The data set can be described thus: Antibacterial activity against Pseudomonas diminuta IAM 1513 assessed as growth inhibition after 24 hrs by plate dilution method. The class given is functional. The settings on record: IAM 1513, 24 h. The essentials: as §1
Take `O=c1[nH]c(=O)n([C@H]2CCCO2)cc1F`: the MIC was over 1000 µM.

As to `O=c1[nH]c(=O)n([C@@H]2CCCO2)cc1F`, the MIC is over 1000 µM.

With `O=c1[nH]c(=O)n(C2CCCO2)cc1F` (racemic) [TEGAFUR], the minimum inhibitory concentration (MIC) is over 1000 µM.

As to `O=c1[nH]cc(F)c(=O)[nH]1` [FLUOROURACIL], the minimum inhibitory concentration (MIC) is over 1000 µM.

In the next data set the test system is Rattus norvegicus. As to the kind of experiment: Toxicity in Donryu rat allografted with rat Yoshida cells assessed as body weight at 90 mg/kg, ip administered daily for 7 days starting 24 hrs after tumor inoculation measured on 10th day post-tumor inoculation (reference value: 53 gms). The class given is organism-based. Details: dose 90 mg/kg, route intraperitoneal. The settings on record: in vivo. Summed up: as §2
For `O=c1[nH]c(=O)n([C@H]2CCCO2)cc1F`, the Activity is given as 42 g.

As for `O=c1[nH]c(=O)n([C@@H]2CCCO2)cc1F`, the Activity came to 39.3 g.

On to `O=c1[nH]c(=O)n(C2CCCO2)cc1F` (racemic) [TEGAFUR], for which the Activity stood at 33.2 g.

The next data set has as its system Proteus vulgaris. As to the kind of experiment: Antibacterial activity against Proteus vulgaris IFO 3045 assessed as growth inhibition after 24 hrs by plate dilution method. The class given is functional. The note with it: IFO 3045, 24 h. Summed up:
as §1
On to `O=c1[nH]c(=O)n([C@H]2CCCO2)cc1F`, for which the minimum inhibitory concentration (MIC) is over 1000 µM.

For the compound `O=c1[nH]c(=O)n([C@@H]2CCCO2)cc1F`, the minimal inhibitory concentration (MIC) is over 1000 µM.

As for `O=c1[nH]c(=O)n(C2CCCO2)cc1F` (racemic) [TEGAFUR], the MIC is over 1000 µM.

For `O=c1[nH]cc(F)c(=O)[nH]1` [FLUOROURACIL], the MIC came to 18.5 µM (≈ 2.41 µg/mL).

For the next data set, the system named is Micrococcus luteus. As to the kind of experiment: Antibacterial activity against Sarcina lutea ATCC 9341 assessed as growth inhibition after 24 hrs by plate dilution method. The class given is functional. The settings on record: ATCC 9341, 24 h. Summed up:
as §1
Turning to `O=c1[nH]c(=O)n([C@H]2CCCO2)cc1F`, the minimum inhibitory concentration (MIC) turned out to be 6 µM (≈ 1.2 µg/mL).

Turning to `O=c1[nH]c(=O)n([C@@H]2CCCO2)cc1F`, the MIC came to 12 µM (≈ 2.4 µg/mL).

`O=c1[nH]c(=O)n(C2CCCO2)cc1F` (racemic) [TEGAFUR]: the minimal inhibitory concentration (MIC) stood at 12 µM (≈ 2.4 µg/mL).

As for `O=c1[nH]cc(F)c(=O)[nH]1` [FLUOROURACIL], the MIC turned out to be 0.0723 µM (≈ 0.0094 µg/mL).

Another data set concerns YOSHIDA. As to the kind of experiment: Antitumor activity against rat Yoshida cells allografted in Donryu rat assessed as inhibition of tumor growth at 90 mg/kg, ip administered daily for 7 days starting 24 hrs after tumor inoculation measured on 10th day post-tumor inoculation. The class given is functional. The note with it: route intraperitoneal, read-out: TGI. The essentials:
as §2
Take `O=c1[nH]c(=O)n([C@H]2CCCO2)cc1F`: the inhibition in vivo at 90 mg/kg turned out to be 33.7%.

Regarding `O=c1[nH]c(=O)n([C@@H]2CCCO2)cc1F`, the inhibition in vivo at 90 mg/kg was found to be 40.6%.

For the compound `O=c1[nH]c(=O)n(C2CCCO2)cc1F` (racemic) [TEGAFUR], the inhibition in vivo at 90 mg/kg came to 38.9%.

A further data set relates to Micrococcus flavus. As to the kind of experiment: Antibacterial activity against Micrococcus flavus ATCC 10240 assessed as growth inhibition after 24 hrs by plate dilution method. The class given is functional. The note with it: ATCC 10240, 24 h. The essentials: as §1
For the compound `O=c1[nH]c(=O)n([C@H]2CCCO2)cc1F`, the minimum inhibitory concentration (MIC) was determined as 750 µM (≈ 150 µg/mL).

As for `O=c1[nH]c(=O)n([C@@H]2CCCO2)cc1F`, the minimal inhibitory concentration (MIC) is 375 µM (≈ 75.1 µg/mL).

On to `O=c1[nH]c(=O)n(C2CCCO2)cc1F` (racemic) [TEGAFUR], for which the MIC worked out at 750 µM (≈ 150 µg/mL).

In the case of `O=c1[nH]cc(F)c(=O)[nH]1` [FLUOROURACIL], the minimum inhibitory concentration (MIC) turned out to be 0.00425 µM (≈ 0.000553 µg/mL).

Another data set concerns Staphylococcus aureus. The data set can be described thus: Antibacterial activity against Staphylococcus aureus ATCC 6538P assessed as growth inhibition after 24 hrs by plate dilution method. The class given is functional.
Settings: not given
The essentials:
as §1
`O=c1[nH]c(=O)n([C@H]2CCCO2)cc1F`: the minimal inhibitory concentration (MIC) was determined as 12 µM (≈ 2.4 µg/mL).

On to `O=c1[nH]c(=O)n([C@@H]2CCCO2)cc1F`, for which the minimum inhibitory concentration (MIC) came out at 12 µM (≈ 2.4 µg/mL).

For `O=c1[nH]c(=O)n(C2CCCO2)cc1F` (racemic) [TEGAFUR], the MIC stood at 12 µM (≈ 2.4 µg/mL).

Take `O=c1[nH]cc(F)c(=O)[nH]1` [FLUOROURACIL]: the MIC amounted to 0.0723 µM (≈ 0.0094 µg/mL).
